Where two headings read alike, the source gives them in different places.
What was measured:
αIIbβ3 headpiece [1] = target: T1, αIIbβ3 headpiece (Homo sapiens, UniProt P05106+P08514); assay: Size-exclusion chromatography; type: biochemical; conditions: 10 μM drug; for effect on αIIbβ3 headpiece conformation in gel filtration: Mg2+ and Mn2+ buffers
Procedure, shortened: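 Superdex 200 column equilibrated with 10 µM test compound in HEPES-buffered saline containing either 1 mM Mg2+/1 mM Ca2+ or 2 mM Mn2+/0.2 mM Ca2+. αIIbβ3 headpiece (30 µg) pre-incubated 30 min at RT with 60 µM compound in matching buffer, then chromatographed. Hydrodynamic radius taken from elution. Two runs, or one, per compound; controls ≥3.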

αIIbβ3 headpiece [2] = target: T1, αIIbβ3 headpiece; conditions: for conformational state of headpiece molecules in the crystal lattice: state 1 closed, state 8 open
Procedure, shortened: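 Closed αIIbβ3 headpiece–10E5 Fab crystals stabilised in 15% PEG 8000, 0.2 M ammonium sulfate, 0.1 M Tris-HCl pH 8.9, with glycerol raised in 5% steps to 15%. Compound (0.1-1 mM) added in the final 20% glycerol cryo step, with 1 mM MgCl2/1 mM CaCl2 or 2 mM MnCl2/0.2 mM CaCl2. Soaked 4 h, plunge-frozen in liquid N2. Synchrotron diffraction data collected, then structure refinement.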

αIIbβ3_N305T = αIIbβ3_N305T (Homo sapiens, UniProt P05106+P08514, N331T); assay: MBC319.4 Fab LIBS epitope exposure on αIIbβ3_N305T transfectants; type: cell-based; conditions: αIIbβ3 N305T transfectants, inhibitors at 100x Kd
Procedure, shortened: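 αIIbβ3_N305T transfectants of α5/αV-knockout Expi293F cells, harvested 48 h post-transfection and EDTA-washed. Incubated with 20 nM Alexa647-labelled MBC319.4 Fab and test compound in L-15 with 0.1% BSA, equilibrated 2 h at 22°C. Fab binding read by flow cytometry without washing, as MFI.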

[3] = target: αIIbβ3 on washed human platelets (Homo sapiens, UniProt P05106+P08514); assay: Platelets LIBS exposure assay; type: cell-based
Procedure, shortened: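 Blood from drug-free healthy donors was taken into acid-citrate-dextrose. PRP was spun (140xg, 12 min), given PGE1 at 50 ng/ml, pelleted, washed in citrate-dextrose buffer pH 6.5 and resuspended in Tyrode's pH 7.4 with 1% BSA and 1 mM Ca²⁺/Mg²⁺. […] Read-out was unwashed flow cytometry MFI, over three days with two donors.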

αIIbβ3 on platelets = conditions: cited from earlier work; for LIBS epitopes on platelets in platelet-rich plasma: ref Baba et al., Murphy et al.
[4] = system: clot retraction in human PRP; assay: Clot retraction in platelet-rich plasma; type: cell-based; conditions: thrombin
Procedure, shortened: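 Citrated human PRP pre-incubated 20 min at RT with test compound or buffer (in Tyrode's buffer + 1% BSA) at several concentrations. Glass-tube clot retraction started with thrombin (7.5 U/ml stock) at 37°C and imaged every 15 min. Retraction = 1 − (clot area/whole reaction area). IC50 at 30 and 90 min from a three-parameter inhibitor-response fit. Three runs, PRP from three donors.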

αIIbβ3 WT = αIIbβ3 WT (Homo sapiens, UniProt P05106+P08514); assay: MBC319.4 Fab LIBS epitope exposure on αIIbβ3 WT transfectants; type: cell-based; conditions: inhibitors at 100x Kd
Procedure, shortened: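 Cells transiently transfected with αIIbβ3 received valproic acid (3 mM final) and glucose (0.4%) at 24 h, and were washed at 48 h in EDTA-containing then plain L-15/0.1% BSA. Cells were incubated with 20 nM Alexa647-MBC319.4 Fab plus inhibitor (Kd from FITC-echistatin competition on WT transfectants) in L15/0.1% BSA, 22°C for 2 h. Read-out was unwashed flow cytometry.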

[5] = after activation with thrombin 0.5 U/ml

| Compound | effect on αIIbβ3 headpiece opening in gel filtration (αIIbβ3 headpiece [1]; 1 mM Mg2+/1 mM Ca2+) | effect on αIIbβ3 headpiece opening in gel filtration (αIIbβ3 headpiece [1]; 2 mM Mn2+/0.2 mM Ca2+) | effect on structure of closed αIIbβ3 headpiece in crystals (αIIbβ3 headpiece [2]; soaked in Mg2+) | effect on structure of closed αIIbβ3 headpiece in crystals (αIIbβ3 headpiece [2]; soaked in Mn2+) | LIBS epitope exposure (integrin extension) on washed platelets [3, 5] | inhibition of clot retraction [4] | LIBS epitope exposure (integrin extension) on washed platelets ([3]; absence of thrombin) | also measured |
| --- | --- | --- | --- | --- | --- | --- | --- | --- |
| CN1CCN(C(=N)c2ccc(C3=NOC(CN4CCN(CC(=O)O)CC4)C3)cc2)CC1 (stereo not shown) [BMS4, 2-(4-((3-(4-(imino(4-methylpiperazin-1-yl)methyl)phenyl)-4,5-dihydroisoxazol-5-yl)methyl)piperazin-1-yl)acetic acid] | neither UR-2922 nor BMS4 increased the hydrodynamic radius | shifted the headpiece to a smaller hydrodynamic radius than the control | no structural perturbation | no structural perturbation | decreased |  |  | LIBS (MBC319.4) epitope exposure (αIIbβ3_N305T): significantly suppressed LIBS induction; LIBS on platelets (αIIbβ3 on platelets; Mg2+ ref Breth et al., 2005): not to induce LIBS |
| N=C(N)c1ccc(C2=NOC(CN3CCN(CC(=O)O)CC3)C2)cc1 (stereo not shown) [BMS4–1, 3-(4-((3-(4-carbamimidoylphenyl)-4,5-dihydroisoxazol-5-yl)methyl)piperazin-1-yl)acetic acid] |  |  |  | remained in the closed state | decreased | effective |  | effect on αIIbβ3 headpiece conformation in gel filtration (αIIbβ3 headpiece [1]): closure stabilizing; LIBS (MBC319.4) epitope exposure (αIIbβ3_N305T): significantly suppressed LIBS induction |
| N=C(N)c1ccc(C2=NOC(CN3CCC(CC(=O)O)CC3)C2)cc1 (stereo not shown) [BMS4–2, 2-(1-((3-(4-carbamimidoylphenyl)-4,5-dihydroisoxazol-5-yl)methyl)piperidin-4-yl)acetic acid] |  | stabilized headpiece opening |  |  | showing significant induction except for BMS4–2 (p=0.06) | effective |  | Ser-123 sidechain oxygen - MIDAS Mn2+ ion distance (αIIbβ3 headpiece [2]; soaked in Mn2+): 3.7±0.1 Å; conformational state of headpiece molecules in the crystal lattice (αIIbβ3 headpiece [2]; soaked in Mn2+): state 2 |
| O=C(O)CN1CCN(CC2CC(C3CCNCC3)=NO2)CC1 (stereo not shown) [BMS4–3, 2-(4-((3-(piperidin-4-yl)-4,5-dihydroisoxazol-5-yl)methyl)piperazin-1-yl)acetic acid] |  |  |  | remained in the closed state |  |  |  | effect on αIIbβ3 headpiece conformation in gel filtration (αIIbβ3 headpiece [1]): closure stabilizing |
| Cl.Cl.Cl.N=C(N)c1ccc(N2CCN(C3CCN(CC(=O)O)CC3)CC2)cc1 [GR144053] |  |  |  |  | decreased |  |  | effect on αIIbβ3 headpiece conformation in gel filtration (αIIbβ3 headpiece [1]): closing; conformational state of headpiece molecules in the crystal lattice (αIIbβ3 headpiece [2]; soaked in Mn2+): state 1; LIBS (MBC319.4) epitope exposure (αIIbβ3_N305T): significantly suppressed LIBS induction |
| N=C(N)c1ccc(C(=O)N[C@@H](Cc2ccc([N+](=O)[O-])cc2)C(=O)N2CCc3nn(CC(=O)O)cc3C2)cc1 [UR-2922] | neither UR-2922 nor BMS4 increased the hydrodynamic radius | shifted the headpiece to a smaller hydrodynamic radius than the control | no structural perturbation | no structural perturbation | decreased | effective |  | LIBS (MBC319.4) epitope exposure (αIIbβ3_N305T): significantly suppressed LIBS induction; LIBS epitopes on platelets (αIIbβ3 on platelets; Mg2+ ref Baba et al., 2001): not to induce LIBS epitopes |
| N=C(N)c1ccc(-c2ccc(OC[C@@H]3C[C@@H](CC(=O)O)C(=O)N3)cc2)cc1 [fradafiban, 2-((3S,5S)-5-(((4’-carbamimidoyl-[1,1’-biphenyl]-4-yl)oxy)methyl)-2-oxopyrrolidin-3-yl)acetic acid] | did not cause headpiece opening | induced headpiece opening as completely as tirofiban | did not cause any conformational change | induced a 2 Å movement in the β1-α1 loop at the Cα atom of Ser-123 toward ligand |  |  | modestly but significantly induced integrin extension |  |
| N=C(N)c1ccc(N2C[C@H](CN3CCN(CCC(=O)O)CC3)OC2=O)cc1 [gantofiban analog, (S)-3-(4-((3-(4-carbamimidoylphenyl)-2-oxooxazolidin-5-yl)methyl)piperazin-1-yl)propanoic acid] |  |  |  | induced movement of the β1-α1 loop and Ser-123 sidechain oxygen into the position of water 1 |  |  |  | effect on αIIbβ3 headpiece conformation in gel filtration (αIIbβ3 headpiece [1]): does in both Mg^2+ and Mn^2+ |
| [H]/N=C(/N)c1ccc(C(=O)N[C@@H](Cc2ccc(O)cc2)C(=O)N2CCC(OCC(=O)O)CC2)cc1 [lamifiban] | did not cause headpiece opening | induced headpiece opening as completely as tirofiban | did not cause any conformational change | induced a 2 Å movement in the β1-α1 loop at the Cα atom of Ser-123 toward ligand |  |  | modestly but significantly induced integrin extension | LIBS epitopes on platelets in platelet-rich plasma (αIIbβ3 on platelets; 2001, 1998): not to induce LIBS epitopes; exposure of LIBS epitopes on αIIbβ3 on platelets (αIIbβ3 on platelets; ref Murphy et al., 1998): did not induce exposure of LIBS epitopes |
| CN1Cc2cc(C(=O)N3CCC(C4CCNCC4)CC3)ccc2N[C@@H](CC(=O)O)C1=O [lotrafiban, (S)-2-(7-([4,4’-bipiperidine]-1-carbonyl)-4-methyl-3-oxo-2,3,4,5-tetrahydro-1H-benzo[e][1,4]diazepin-2-yl)acetic acid] | caused the headpiece to elute earlier in gel filtration |  | Ser-123 displaced water 1 to coordinate directly to the MIDAS metal ion |  |  |  | Stronger extension | hydrodynamic radius of αIIbβ3 headpiece (αIIbβ3 headpiece [1]; 2 mM Mn2+/0.2 mM Ca2+): ~ 5.36 nm; LIBS (MBC319.4) epitope exposure (αIIbβ3 WT): strongly induced LIBS exposure |
| CCOC(=O)COC1CCN(C(=O)[C@H](C)NC(=O)c2ccc(C(=N)NO)cc2)CC1 [sibrafiban] | did not cause headpiece opening | induced headpiece opening as completely as tirofiban | did not cause any conformational change | induced a 2 Å movement in the β1-α1 loop at the Cα atom of Ser-123 toward ligand |  | effective | modestly but significantly induced integrin extension | LIBS epitopes on platelets in platelet-rich plasma (αIIbβ3 on platelets; 2001, 1998): not to induce LIBS epitopes |
| (2S)-2-((butoxycarbonyl)amino)-3-(2-(3-(4-carbamimidoylphenyl)-4,5-dihydroisoxazol-5-yl)acetamido)propanoic acid [roxifiban] | caused the headpiece to elute earlier in gel filtration |  |  | Ser-123 displaced water 1 to coordinate directly to the MIDAS metal ion |  | effective | Stronger extension | hydrodynamic radius of αIIbβ3 headpiece (αIIbβ3 headpiece [1]; 2 mM Mn2+/0.2 mM Ca2+): ~ 5.36 nm; LIBS (MBC319.4) epitope exposure (αIIbβ3 WT): Weaker but significant induction |
| eptifibatide |  |  | Ser-123 displaced water 1 to coordinate directly to the MIDAS metal ion |  |  |  | Stronger extension | LIBS (MBC319.4) epitope exposure (αIIbβ3 WT): strongly induced LIBS exposure |
| fibrinogen γ C-terminal dodecapeptide: fibrinogen γ C-terminal dodecapeptide HHLGGAKQAGDV |  |  |  |  |  |  |  | LIBS (MBC319.4) epitope exposure (αIIbβ3 WT): Weaker but significant induction |

From article PMC9494814 (Cell, 2022)
